# FXIa inh 1536: factor XIa (human) inhibition; P03951; inhibition, % at 5 µM; purified FXIa, Boc-Glu-Ala-Arg-AMC fluorogenic substrate; AID 798; 220,000 tested, 0.14% active;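 active = inhibition of at least 40%; inactive = inhibition below 40%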;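 note: fluorescence of freed AMC excited at 355 nm; 0% = enzyme without compound and 100% = no enzyme blank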
# FXIIa inh 1536: factor XIIa (human) inhibition. P00748. purified FXIIa, Boc-QGR-AMC fluorogenic substrate, 2 h. inhibition, % at 5 µM. 220,000 tested, 0.3% active. AID 800; in the data active = inhibition above about 40%;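 note: 0% = enzyme with no compound and 100% = blank without enzyme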
# Thrombin inh: inhibitors of human thrombin; P00734; inhibition, % at 5 µM; alpha-thrombin, Boc-VPR-AMC fluorogenic substrate cleavage; AID 1046; 220,000 tested, 0.26% active;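 active = inhibition at or above 40%; inactive = inhibition below 40%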;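 note: 0% = enzyme with no compound and 100% = wells without enzyme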
#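 Test system: human alpha-thrombin protein / Dosing: one concentration per compound, 5 µM, with 0.2% DMSO / Medium: pH 7.5 Tris-saline with Tween 20 / Benchmarks: no-compound enzyme wells and no-enzyme blanks / Read-out basis: percent inhibition of thrombin substrate cleavage / Timing: reaction at room temperature / Measured by: fluorescence, ex 355 nm, em 460 nm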
# KLK5 inh: kallikrein 5 (human) inhibition; Q9Y337; recombinant hK5, fluorogenic AMC substrate cleavage; inhibition, % at 5 µM; 210,000 tested, 0.59% active;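 active = inhibition of 40% or more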;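 note: 0% = enzyme controls without compound and 100% = no-enzyme blanks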
# Target sequence (Q9Y337 67-293 limits assumed): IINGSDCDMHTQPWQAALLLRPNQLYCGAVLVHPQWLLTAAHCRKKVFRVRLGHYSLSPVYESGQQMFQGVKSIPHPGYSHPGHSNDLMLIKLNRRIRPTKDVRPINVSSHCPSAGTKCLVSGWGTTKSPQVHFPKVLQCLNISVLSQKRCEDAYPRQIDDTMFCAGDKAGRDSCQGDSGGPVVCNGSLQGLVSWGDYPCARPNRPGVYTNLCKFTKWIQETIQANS
# m-calpain inh: blocks pig calpain II enzyme activity; purified calpain II, fluorogenic peptide substrate, 30 min; AID 1236; inhibition, % at 16 µM; 220,000 tested, 0.37% active;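 active = inhibition above about 50%, limit read from the data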
# Active calls of the source: *; . = no result shown. In the library only some 1.4% were active in any assay of this set; here they are far more common.
SMILES,FXIa inh 1536,FXIIa inh 1536,Thrombin inh,KLK5 inh,m-calpain inh
Cc1ccc2c(c1)c1c3n2CCCNC3CCC1 (configuration not stated),-13.3,17.7,40.8*,-25.8,17.8
Cn1ccnc1SCC(=O)Nc1ccc(Cl)cn1,1.9,5.4,-1.5,1.4,10.3
O=C(Cn1nc(-c2ccccc2)ccc1=O)Nc1ccc(N2CCN(C(=O)c3cccs3)CC2)cc1,-1.4,12.6,-4.6,4.8,-124.3
CCOC(=O)C1(Cc2ccccc2)CCCN(Cc2ccc(OCCO)cc2)C1 (configuration not stated),2.1,10.1,-1.3,3.8,36.6
Cc1ccc(NC(=S)NC(C)CCc2ccccc2)cc1C (configuration not stated),8.0,13.6,-0.6,-6.0,63.7*
CCn1cc(C(=O)NCc2ccc(Cl)cc2)c(=O)c2cc(S(=O)(=O)N3CCOCC3)ccc21,6.0,13.8,56.0*,-6.3,-24.1
O=C(O)c1cccc(NC(=S)N/N=C/c2ccccc2OCc2ccc(Br)cc2)c1,-0.3,1.8,6.0,2.6,-5.8
O=C(O)c1cccc(NC(=S)N/N=C/c2ccccc2OCc2cccc(Br)c2)c1,-3.0,1.5,2.3,-0.3,55.8*
CC1=C/C(=N\NC(=S)Nc2cccnc2)CC(C)(C)C1,40.4*,22.5,4.0,13.2,24.1
CCOC(=O)c1cnc(-n2nc(C)cc2C)nc1Nc1ccccc1OC,-27.2,2.5,0.3,-16.7,-20.9
Fc1cccc(C2NC(=S)NC3=C2N2CCC3CC2)c1 (configuration not stated),0.4,12.5,0.4,5.3,22.1
O=C(Cc1cccs1)NCC1CCCO1 (configuration not stated),-5.0,1.7,-3.2,-16.0,-41.7
O=C(NCc1ccccc1)N1CCOCC1,5.1,8.3,0.5,2.7,31.3
CN(C)/C(CN1CCN(C=O)CC1)=C1\N=C(c2ccccc2)OC1=O,4.2,2.1,9.2,66.5*,25.5
O=C(Nc1ccc(Cl)c(Cl)c1)C1CC(=O)N(c2ccc(Br)cc2)C1 (configuration not stated),13.8,19.2,49.1*,28.9,24.2
CCC(CO)NCc1ccccc1OC(C)C (configuration not stated),-5.3,3.3,-11.6,-1.9,-36.1
CCCC(C)NC1=NCCCCC1 (configuration not stated),9.5,14.8,16.1,55.8*,17.4
CC(=O)Nc1cc2c(cc1C(=O)c1ccccc1)OCCO2,3.7,8.7,34.5,49.2*,12.7
CCC(=O)N/C(=N/c1nc(C)cc(C)n1)Nc1cccc(OC)c1,-2.0,14.0,93.6*,-10.4,15.3
O=C1CC(c2cccs2)c2cc3c(cc2N1)OCO3 (configuration not stated),1.2,16.6,-0.4,46.3*,-2.6
COc1ccc2cc(C(=O)N3CCCCCC3)sc(=O)c2c1OC,22.8,27.3,2.1,-22.6,59.6*
CCCn1c2c(c(O)c(C(=O)Nc3nccs3)c1=O)CCCC2,-4.5,14.8,100.6*,32.6,-46.3
Cc1cc(N2C(=O)CC(Cc3ccccc3)C2=O)no1 (configuration not stated),4.2,-4.0,-5.2,-20.6,-39.9
Cc1cc2sc3ccccc3c(=O)c2c(C)c1O,-2.4,8.3,-11.9,-4.5,-37.4
O=S(=O)(Nc1ccc(-c2csc(-c3ccccc3)n2)cc1)c1ccc(F)cc1,-0.3,8.1,-1.4,-27.3,55.5*
SMILES,FXIa inh 1536,FXIIa inh 1536,Thrombin inh,KLK5 inh,m-calpain inh
Cc1ccc2nc(N3CC(=O)Nc4ccccc43)nc(-c3ccccc3)c2c1,0.9,7.3,-3.4,6.4,-28.8
O=C(c1cc(COc2c(F)cccc2F)on1)N1CCC(c2ccccc2Cl)C1 (configuration not stated),2.8,8.2,-0.1,.,55.1*
O=C(CCCCCN1C(=O)c2cccc3cccc(c23)C1=O)NCc1cccnc1,-3.2,2.2,-3.1,-1.5,3.0
CC1(C)C(=O)Nc2ccccc2N1C(=O)COC(=O)c1cc([N+](=O)[O-])ccc1N,16.6,24.4,23.6,48.3*,35.8
CCC(C)/C(C)=N/NC(=O)CSc1nc2ccccc2[nH]1 (configuration not stated),-1.2,8.9,-1.8,2.4,7.5
CCOC(=O)N1CCN(c2ccc(Cl)c(Cl)c2)CC1,26.5,10.4,-0.1,-17.1,17.6
Cc1cc(C)n2nc(SCc3nnc(SCc4ccccc4C)s3)nc2n1,3.6,22.9,4.6,-13.2,0.4
Cc1ccc(S(=O)(=O)Nc2cccnc2Oc2ccc(Cl)cc2)cc1,16.7,44.3*,46.7*,27.7,18.1
CCn1nnnc1SCC(=O)Nc1ccc2c(c1)OCO2,7.2,16.6,1.8,-8.7,-19.9
Clc1cccc(Cl)c1Cn1cnc2c(NCc3ccco3)ncnc21,2.7,-6.1,14.2,61.2*,7.8
COc1ccc(NC(=O)c2cccnc2N2CCCC2)cc1,2.1,3.7,24.8,59.0*,10.1
COc1cc(C(=O)Nc2ccc3c(c2)OCCO3)ccc1OC(C)C,8.6,-2.4,33.8,62.9*,8.5
Cc1ccccc1NC(=O)Nc1ccccc1Br,17.3,15.7,46.9*,21.8,21.3
Cc1cnc(NC(=O)Cc2c[nH]c3ccccc23)s1,-6.4,-5.7,-4.6,7.5,-0.7
O=C(Nc1ccccc1Cl)OCc1cncs1,7.9,7.9,-2.0,-2.2,6.2
O=C(Cn1[nH]c(=O)c2ccccc2c1=O)Nc1cccc(S(=O)(=O)N2CCCCCC2)c1,51.7*,.,22.2,26.6,-78.2
O=C(NCc1cccs1)C1CCC(CNS(=O)(=O)c2cccc3nsnc23)CC1 (configuration not stated),2.5,8.4,1.7,52.5*,18.8
COc1ccc(NC(=O)CSc2nnnn2-c2ccc(OC)cc2)cc1,0.1,16.6,-10.2,-17.6,-26.7
CN(C)c1nc(NC(C)(C)C)nc(NC(C)(C)C)n1,-3.6,4.4,1.1,0.5,24.8
O=C(CCCc1nc(-c2ccccc2Cl)no1)N1CCOCC1,-4.2,0.0,3.0,-7.2,-4.7
COc1ccc(CN2C(=O)c3cccnc3C2Nc2cc(Cl)ccc2OC)cc1 (configuration not stated),5.0,13.5,4.9,46.4*,21.9
COc1ccc(/C=N/Nc2nc(-c3cccnc3)nc3ccccc23)c(OC)c1,3.6,0.5,-5.0,6.2,-26.1
CCn1cc(C(=O)NCc2ccc3c(c2)OCO3)c(=O)c2cc(S(=O)(=O)N3CCOCC3)ccc21,-12.7,-4.2,93.0*,-8.3,22.9
CCN1CCc2c(OCC(=O)Nc3ccc4c(c3)OCCO4)cccc2C1=O,-0.3,2.2,-6.8,-7.3,28.5
O=C(CCCN1C(=O)c2cccc3cccc(c23)C1=O)NCc1cccnc1,35.5,49.1*,20.0,39.0,-18.3
CCOC(=O)C(=O)Nc1ccc(S(=O)(=O)Nc2ncccn2)cc1,3.6,3.1,20.9,16.6,18.5
Cc1[nH]c2ccccc2c1CCN(Cc1cccnc1)C(=S)Nc1ccc(F)cc1,-1.2,10.5,-3.3,-1.0,64.1*
Cc1c(Cl)cccc1NC(=O)Cc1ccc([N+](=O)[O-])cc1,-2.5,9.3,95.8*,2.7,-38.0
NC(=O)/C(=N\OC(=O)c1ccco1)c1nc(-c2ccc(Br)cc2)cs1,5.4,40.6*,77.6*,-103.2,-14.1
